In ChEMBL document CHEMBL1153879, “Synthesis and pharmacokinetic evaluation of novel N-acyl-cordycepin derivatives with a normal alkyl chain” (Eur J Med Chem, 2009):

What was measured:
Mus musculus [1] = assay: Cmax in C57BL/6 mouse at 500 umol/kg, po assessed as transformed cordycepin levels; conditions: in vivo
[2] = Tmax in C57BL/6 mouse at 0.5 umol/kg, po; format: ADME, organism-based; conditions: in vivo
Outline: (§1)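 Male C57BL/6 mice (20±2 g, 7 weeks old) received a single oral dose in 2% Tween-80 aqueous solution. Blood was extracted with MeOH or EtOAc, depending on the compound, and assayed by HPLC. Parameters were derived from the mean profiles (n=5).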

Mus musculus [3] = assay: Half life in C57BL/6 mouse at 500 umol/kg, po assessed as transformed cordycepin levels; conditions: in vivo
[4] = AUC in C57BL/6 mouse at 0.5 umol/kg, po; format: ADME, organism-based; conditions: plasma
Outline: as §1

Mus musculus [5] = assay: Tmax in C57BL/6 mouse at 0.5 umol/kg, po assessed as transformed cordycepin levels; format: ADME, organism-based; conditions: in vivo
Outline: as §1

Mus musculus [6] = assay: AUC in C57BL/6 mouse at 0.5 umol/kg, po assessed as transformed cordycepin levels; format: ADME, organism-based, Plasma; conditions: in vivo, in the assay text read “500 umol/kg” for “0.5 umol/kg”
Outline: as §1

[7] = Cmax in C57BL/6 mouse at 0.5 umol/kg, po; format: ADME, organism-based; parameters: dose 0.5 umol/kg, route oral; conditions: in vivo
Outline: as §1

[8] = Half life in C57BL/6 mouse at 0.5 umol/kg, po; format: ADME, organism-based; conditions: in vivo
Outline: as §1

Mus musculus [9] = assay: Half life in C57BL/6 mouse at 0.5 umol/kg, po assessed as transformed cordycepin levels; format: ADME, organism-based; conditions: in vivo, in the assay text read “500 umol/kg” for “0.5 umol/kg”
Outline: as §1

SMILES | Cmax (Mus musculus [1]) | Tmax [2] | t1/2 (Mus musculus [3]) | AUC [4] | Tmax (Mus musculus [5]) | AUC (Mus musculus [6]) | Cmax [7] | half-life [8] | t1/2 (Mus musculus [9])
CCCCCCCCCCCC(=O)Nc1ncnc2c1ncn2[C@@H]1O[C@H](CO)C[C@H]1O | 15 µM | 6 h | 10.5 h | 672 µM·h | 8 h | 69.1 µM·h | 160 µM | 8.3 h | –
Nc1ncnc2c1ncn2[C@@H]1O[C@H](CO)C[C@H]1O [CORDYCEPIN] | 10.1 µM | 1.5 h | – | 19.2 µM·h | 1.5 h | 19.2 µM·h | 10.1 µM | 2.1 h | 2.1 h
CCCCCCCCCCCCCCCCCC(=O)Nc1ncnc2c1ncn2[C@@H]1O[C@H](CO)C[C@H]1O | 2.2 µM | 8 h | – | 32.5 µM·h | 10 h | 3.7 µM·h | 22.1 µM | 8.6 h | 10.8 h

Results, then the compound that gave them:

Cmax (Mus musculus [1]) | Tmax [2] | t1/2 (Mus musculus [3]) | AUC [4] | Tmax (Mus musculus [5]) | AUC (Mus musculus [6]) | Cmax [7] | half-life [8] | t1/2 (Mus musculus [9]) | SMILES
14.1 µM | 3 h | – | 356 µM·h | 5 h | 59.9 µM·h | 120 µM | 4.4 h | 7.5 h | CCC(=O)Nc1ncnc2c1ncn2[C@@H]1O[C@H](CO)C[C@H]1O
20.6 µM | 5 h | – | 1310 µM·h | 7 h | 83.7 µM·h | 310 µM | 6.8 h | 9.4 h | CCCCCCCC(=O)Nc1ncnc2c1ncn2[C@@H]1O[C@H](CO)C[C@H]1O
